# Sampled rows, rich in hits. Any-hit rate of the full collection: about 2.1%.
# LMPTP block: blocks human LMPTP phosphatase; AID 651560; P24666; inhibition, % at 20 µM; 360,000 tested, 0.22% active; recombinant LMPTP-A, OMFP fluorogenic substrate, fluorescence intensity;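 active = compounds that cut the enzyme signal by at least half of the control window in the single-dose screen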;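 also: plate controls were DMSO wells with enzyme plus substrate for no effect and substrate without enzyme for full effect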
# Target sequence (P24666 whole entry, looked up): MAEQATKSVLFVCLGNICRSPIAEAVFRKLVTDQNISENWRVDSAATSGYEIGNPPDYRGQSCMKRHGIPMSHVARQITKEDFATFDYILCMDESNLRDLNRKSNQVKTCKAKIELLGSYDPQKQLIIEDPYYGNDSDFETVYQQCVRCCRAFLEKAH
#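 Material: LMPTP-A; amount: 0.625 nM enzyme; doses: single 20 µM dose; times: reaction 50 min, room temperature, dark; technique: fluorescence intensity of OMFP turnover product; benchmarks: no-enzyme and uninhibited controls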
# DNMT1 block: blocks human DNA methyltransferase DNMT1. P26358. 360,000 tested, 0.83% active. DNMT1 molecular beacon, Hinp1I cleavage, fluorescence. inhibition (reported as % activation of signal), % at 10 µM; in the data active = inhibition above about 50%
# STEP block: blocks human striatal-enriched tyrosine phosphatase; recombinant STEP, OMFP fluorogenic substrate, fluorescence; AID 588621; 360,000 tested, 0.25% active; P54829; inhibition, % at 20 µM;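 active = inhibition at 20 µM, scaled per plate between control wells, above about 37%, limit read from the data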;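 also: 0% = DMSO with enzyme and substrate and 100% = substrate only without enzyme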
#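 medium = Bis-Tris buffer pH 6.0, 2.5 mM DTT, 0.005% Tween 20 | test system = STEP (striatal-enriched tyrosine phosphatase) enzyme, cell-free | measure = normalized % inhibition | compound dosing = 20 µM, 1% DMSO | also added = 25 µM OMFP | schedule = reaction 20 min, ambient temperature | measured by = fluorescence read at 480 nm ex / 540 nm em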
# Scp1 inh: inhibitors of human Scp-1 phosphatase | 340,000 tested, 0.88% active | inhibition, % at 20 µM | Recombinant Scp1, phosphopeptide, malachite green phosphate absorbance | Q9GZU7;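 active = inhibition above about 50% at 20 µM, limit read from the data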;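 also: plate controls were DMSO wells with enzyme for no effect and wells lacking enzyme for full effect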
# Target sequence (Q9GZU7 76-261 limits assumed): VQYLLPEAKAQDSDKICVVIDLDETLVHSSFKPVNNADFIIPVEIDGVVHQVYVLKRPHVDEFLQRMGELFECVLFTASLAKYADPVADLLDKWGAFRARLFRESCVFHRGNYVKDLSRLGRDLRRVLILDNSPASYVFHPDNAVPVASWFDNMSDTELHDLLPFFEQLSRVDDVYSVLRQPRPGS
#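 Test system – truncated SCP-1 phosphatase (76-261aa) · Reagent – Phosphorylated 17-residue peptide substrate · Incubation – 45 min room-temperature reaction, 5 min colour, 30 min stabiliser · Detection – colorimetric phosphate reagent with accelerator and stabiliser, absorbance at 630 nm · Measure – % inhibition at 20 µM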
# GRK2 aptamer HTS: blocks RNA aptamer binding to human GRK2. P25098. bead flow cytometry, FAM-aptamer displacement from GRK2. inhibition of aptamer binding, % at 10 µM. 330,000 tested, 0.59% active. AID 488847;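 active = inhibition of aptamer binding above 40%, roughly 3 SD of noise, on plates passing a quality check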;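 also: median bead fluorescence of bound FAM aptamer so fluorescent compounds give negative values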
# SUMO1-SIM PPI: modulators of human SUMO1-mediated protein-protein interactions | inhibition, % at 20 µM | SUMO1 binding to a labelled peptide, TR-FRET, 1 h | AID 602429 | 360,000 tested, 0.33% active; in the data active = inhibition above about 37%
# Target sequence (P63165 whole entry, looked up): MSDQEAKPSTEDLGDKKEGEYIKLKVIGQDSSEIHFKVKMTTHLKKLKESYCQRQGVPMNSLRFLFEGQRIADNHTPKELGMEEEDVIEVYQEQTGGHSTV
# * marks the source's active call; other numbers are inactive results; i = inactive; . = no result given; + = active, no number.
SMILES,LMPTP block,DNMT1 block,STEP block,Scp1 inh,GRK2 aptamer HTS,SUMO1-SIM PPI
C[C@H]1[C@@H](Cc2cc(Cl)cc(Cl)c2)N(c2ccccc2)c2ccccc2CN1Cc1ccccc1,1,.,.,.,.,-5
Nc1ccc(-c2c3ccc(=O)cc-3oc3cc(O)ccc23)c(C(=O)O)c1,11,+,-110,-2,0,i
CC(C)[C@H](CO)Nc1nc(Nc2ccc(Cl)c(C(=O)O)c2)c2ncn(C(C)C)c2n1,1,1,-2,4,1,69*
CC(=O)NCCNc1nc(NCc2cccs2)nc2ccsc12,34,3,1,.,.,-2
COCOCCn1cc(CN2CCS(=O)(=O)N(Cc3ccc(-c4ccccc4)cc3)C(C(C)C)C2=O)nn1 (centres undefined),0,1,-2,.,.,1
COC(=O)[C@@]12C[C@@H](CC(=O)N3CCN(C(=O)c4ccco4)CC3)C(=O)N(CCc3ccc(OC)c(OC)c3)C1=CCC(C)(C)C2,0,.,.,.,.,0
CCN1C(=N)N(c2ccccc2)C(=O)C(CC)(CC)C1=O,-2,0,-2,-2,.,0
Cc1ccc2nc(SCC(=O)Nc3ccc(Cl)cc3)nc(=O)n2c1,0,-1,3,-7,2,86*
CC(C)Cc1nc2oc3c(N4CCN(CCO)CC4)ncnc3c2c2c1CCCC2,1,-7,2,-8,45*,1
CCNC(=O)C1CCCN(C(=O)Cc2ccc3ccccc3c2)CC1 (centres undefined),-1,4,1,.,.,4
CSc1nc(N(CCO)CCO)c2sc3nc(-c4ccco4)c4c(c3c2n1)CCC4,68*,96*,56*,81*,.,74*
CCOC(=O)C1=CCN(S(=O)(=O)c2ccc(C)cc2)C1c1ccc(Cl)cc1 (centres undefined),2,-13,1,.,.,5
COc1cccc(-n2nnc3c(=O)n(CC(=O)Nc4ccccc4C)cnc32)c1,-1,9,6,26,0,5
Cc1cc2c(cc1C)-n1nnnc1C(N1CCN(c3ccccn3)CC1)C(c1ccc3c(c1)OCO3)=N2 (centres undefined),2,.,.,.,.,-12
C[C@@H]1CN([C@@H](C)CO)C(=O)c2cc(Br)cnc2O[C@H]1CN(C)C(=O)Cc1cccnc1,-3,5,-1,.,.,-1
COc1cc2sc3ccc(-c4ccc(N(C)C)nc4)cc3c(=O)c2cc1OC,.,.,.,0,0,.
O=C(CSc1nc2ccccc2c(=O)n1-c1ccc(F)cc1)Nc1cc(S(=O)(=O)N2CCOCC2)ccc1Cl,2,-3,9,-11,53*,2
O=C(O)c1ccc(Cl)c2c1C1C=CCC1C(c1ccccn1)N2 (centres undefined),.,.,.,.,47*,.
O=C1C(SCCO)=C(SCCO)C(=O)c2ccccc21,22,81*,24,-6,3,35
CC1CCN(C(=O)CSc2nnc(-c3ccccc3F)o2)CC1,-1,0,2,-4,0,54*
O=C(c1cccs1)c1no[n+]([O-])c1C(=O)c1cccs1,0,64*,33,-9,0,13
C#Cc1cccc(Nc2nc(NCc3ccccc3)nc3ccsc23)c1,12,-23,-4,.,.,1
Cn1c(=O)n(C)c2cc(N3CCOCC3)c(NC(=O)c3ccc(F)cc3)cc21,-1,3,-2,-2,0,49*
NC(=S)N=Nc1c(O)cc(O)c2[nH]c(=O)ccc12,14,66*,39,85*,.,69*
CCOC(=O)c1cc2c(c(CCO)n1)[C@@H](CCO)N(S(=O)(=O)C(C)(C)C)C2,-1,2,3,-11,.,7
SMILES,LMPTP block,DNMT1 block,STEP block,Scp1 inh,GRK2 aptamer HTS,SUMO1-SIM PPI
CCNC(=O)C1(C)CCCN1C(=O)c1cnc2ccccc2n1 (centres undefined),-1,3,2,.,.,-14
O=C1CC=Nc2ccc([N+](=O)[O-])cc21,1,3,-3,.,.,-19
CCCn1c(SCC(=O)Nc2ccc3c(c2)OCO3)n[nH]c1=O,-2,-1,-2,-7,0,35*
O=c1nc2c(-c3cccc(Br)c3)n[nH]n2c2ccccc12,6,1,-2,6,0,45*
CCCNC(=O)C1(C)CCCN(C(=O)COc2ccc(C(C)(C)C)cc2)C1 (centres undefined),-2,-2,-1,.,.,-1
CC(C)=C[C@H]1C[C@H](C)[C@H]2CC[C@H](C)c3c(O[C@@H]4O[C@@H](C)[C@@H](O)[C@@H](O)[C@@H]4O)c(O)c(C)c1c32,1,-9,-5,.,.,-1
O=C(NC1CC1)c1cc(-c2ccco2)nc2ccccc12,51*,90*,20,80*,.,40*
COc1cc(NC(=O)CSCC(=O)Nc2cccc(C(F)(F)F)c2)c(Cl)cc1Cl,2,-3,0,-15,1,44*
O=C(O)c1cc(N2N=C(C(F)(F)F)/C(=C/C=C/c3ccco3)C2=O)ccc1Cl,78*,84*,94*,69*,.,105*
CN1CCN(C2=CC3=CC(=C(C#N)C#N)CCC3CC2)CC1 (centres undefined),17,+,-199,-1,.,-254
CCN(CC)C(=O)C1=C(C)N(CCCOC)C(=O)C(CC(=O)NC2CCCCC2)C1 (centres undefined),0,8,-2,.,.,4
COC(=O)N1CCN(c2ccc(C(C)=O)cc2)CC1,2,-4,-2,-6,1,0
O=C(O)Cc1ccc(NC(=O)C2CC=CCC2C(=O)O)cc1 (centres undefined),.,.,.,.,44*,.
CC1CC(C)CN(C(C(=O)NC2CCCCC2)c2cc3ccccc3o2)C1 (centres undefined),2,7,2,.,.,1
CCCCNc1c(-c2cccnc2)nc2nc(C)cc(C)n12,0,.,.,.,.,-6
COCCCN1C(=O)C(CC(=O)NCc2cccs2)CC(C(=O)N2CCCCCC2)=C1C (centres undefined),-2,.,.,.,.,-3
CC(=O)c1ccc2c(c1)C1C=CCC1C(C(=O)O)N2 (centres undefined),12,91*,70*,75*,.,60*
CC(C)C[C@H](NC(=O)NCCC1=CCCCC1)C(=O)O,-2,1,-5,-4,0,0
C=CCC[C@H](Cc1ccc(F)cc1)C(=O)OC[C@@H](Cc1c[nH]c2ccccc12)NC(=O)[C@@H](CC=C)CC(=O)N[C@@H](CO)Cc1ccccc1,1,-11,6,-8,3,-5
CC(OC(=O)c1ccc(NC(=O)CC#N)cc1)C(=O)Nc1ccc(Oc2ccccc2)cc1 (centres undefined),0,-11,5,.,1,54*
CC(=NNC(=S)N1CCN(c2ccccn2)CC1)c1nccs1,0,-16,0,-10,.,-16
